Data set [1] in a line: Crystallization inhibition of excipients. The format is physicochemical. Conditions: after 5 min. Put shortly:
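Supersaturated stock (27 mg test compound in 5 mL 95% ethanol) added rapidly to 900 mL water, here with no excipient (control), at 37°C and 50 r/min. 5 mL samples were taken at 5–240 min and replaced with drug-free medium. Samples were filtered (0.22 µm) and assayed by HPLC (C18, acetonitrile-water 84:16, 1 mL/min, 203 nm). Run in triplicate.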

The conditions of data set [2]: rats; cited from earlier work.
A short description of data set [3]: Determination of saturated solubility of ASDs in distilled water. The format is physicochemical. The settings on record: 37±0.5°C, 48 h, drug:Soluplus 1:10 w/w, Figure 5A. An outline of the steps: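 Solid dispersions were made by co-precipitation from anhydrous ethanol, freeze-drying from 2% ethanol (−40°C 8 h, then −45°C 24 h), or microwave (700 W, 10 min) with liquid-nitrogen quench. Products were ground and sieved (60 mesh). Excess material was shaken in 5 mL water, then filtered (0.45 µm). Concentration was measured by HPLC (C18, acetonitrile-water 84:16, 203 nm).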

Here are results for 1 molecule from paper PMC7396739 (Drug Design, Development and Therapy, 2020).

Take `C[C@@H]1CC[C@@]2(OC1)O[C@H]1C[C@H]3[C@@H]4CC=C5C[C@@H](O)CC[C@]5(C)[C@H]4CC[C@]3(C)[C@H]1[C@@H]2C` [Dio, diosgenin]: the “concentration of Dio in dissolution medium without excipient” value in data set [1] is listed as “lower than the detection limit”. For the same molecule, the absolute bioavailability entry in data set [2] was “about 7%”. Also, in data set [3], the solubility result is recorded as “lower than the detection limit”.
